One assay has as its system THP-1 cells. Kind of assay: Targeted LC-MS of. The format is cell-based, human. The note with it: 4 h. The method, boiled down:
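THP-1 cells (6 million in 10 mL) incubated with test compound or DMSO for 4 h at 37 °C, 5% CO₂. Cells washed twice with ice-cold DPBS and stored at −80 °C, then analysed by targeted LC-MS metabolomics for lyso-PS and PS species.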

For assay [1], the target named is T1, ABHD12 (Homo sapiens, UniProt Q8N2K0).
T1 sequence (Q8N2K0 1-398): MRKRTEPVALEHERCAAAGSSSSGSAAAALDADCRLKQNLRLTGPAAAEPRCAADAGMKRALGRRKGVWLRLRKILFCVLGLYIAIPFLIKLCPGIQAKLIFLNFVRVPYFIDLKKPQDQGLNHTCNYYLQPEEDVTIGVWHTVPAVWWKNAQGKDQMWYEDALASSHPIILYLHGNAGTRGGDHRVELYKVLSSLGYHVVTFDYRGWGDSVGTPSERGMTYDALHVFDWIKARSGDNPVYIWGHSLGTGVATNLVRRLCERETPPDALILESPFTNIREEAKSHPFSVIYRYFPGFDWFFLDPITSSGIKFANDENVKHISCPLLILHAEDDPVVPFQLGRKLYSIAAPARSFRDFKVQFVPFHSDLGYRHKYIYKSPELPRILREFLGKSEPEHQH
Kind of assay: In situ treatment of THP-1 cells, competitive gel-based ABPP with JJH350 probe. The format is cell-based. The note with it: 1 μM, 4 h in situ. In outline:
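Whole THP-1 cells exposed to test compound or DMSO for 4 h at 37 °C, 5% CO₂, then washed twice with ice-cold DPBS. Proteome (1 mg/mL) labelled with JJH350 (2 μM final, 45 min, 37 °C), clicked by CuAAC and resolved on gel. ABHD12 band intensity is expressed relative to the control-treated sample, set to 100%.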

For assay [2], the target named is T1, ABHD12. Kind of assay: ABPP-SILAC. The format is cell-based. The note with it: 1 μM, 4 h, THP-1 cells. The method, boiled down:
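Heavy- or light-labelled THP-1 cells (30 million) differentiated with PMA (150 ng/mL final) for 24 h, washed, then kept a further 24 h in fresh SILAC medium. Light cells treated with test compound and heavy cells with DMSO, 4 h at 37 °C. Sonicated whole-cell proteomes (2 mg/mL) labelled separately with FP-biotin 1 μM, 30 min, room temperature, then combined for quantitative MS.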

Assay [3] deals with T2, serine hydrolases in THP-1 cells (Homo sapiens, UniProt P08910).
T2 sequence (P08910 1-425): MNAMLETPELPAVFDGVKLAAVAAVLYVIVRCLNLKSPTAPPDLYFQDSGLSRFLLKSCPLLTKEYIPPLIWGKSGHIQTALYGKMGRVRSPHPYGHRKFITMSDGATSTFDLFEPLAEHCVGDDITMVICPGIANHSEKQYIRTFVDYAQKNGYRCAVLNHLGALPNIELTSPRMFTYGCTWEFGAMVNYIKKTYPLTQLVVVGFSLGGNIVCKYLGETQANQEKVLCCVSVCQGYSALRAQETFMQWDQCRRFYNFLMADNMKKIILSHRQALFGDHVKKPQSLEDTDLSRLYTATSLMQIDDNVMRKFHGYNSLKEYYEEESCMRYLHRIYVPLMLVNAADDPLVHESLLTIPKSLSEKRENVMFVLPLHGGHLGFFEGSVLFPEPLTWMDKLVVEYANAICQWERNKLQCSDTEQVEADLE
Kind of assay: ABPP-SILAC. Format: cell-based.

Assay [4] has as its system serine hydrolases in THP-1 cells. Kind of assay: ABPP-SILAC. Format: cell-based, human. The note with it: 1 μM, 4 h, THP-1 cells.
In a further assay the target is T3, mouse PLA2G6 (Mus musculus, UniProt P97819).
T3 sequence (P97819 1-807): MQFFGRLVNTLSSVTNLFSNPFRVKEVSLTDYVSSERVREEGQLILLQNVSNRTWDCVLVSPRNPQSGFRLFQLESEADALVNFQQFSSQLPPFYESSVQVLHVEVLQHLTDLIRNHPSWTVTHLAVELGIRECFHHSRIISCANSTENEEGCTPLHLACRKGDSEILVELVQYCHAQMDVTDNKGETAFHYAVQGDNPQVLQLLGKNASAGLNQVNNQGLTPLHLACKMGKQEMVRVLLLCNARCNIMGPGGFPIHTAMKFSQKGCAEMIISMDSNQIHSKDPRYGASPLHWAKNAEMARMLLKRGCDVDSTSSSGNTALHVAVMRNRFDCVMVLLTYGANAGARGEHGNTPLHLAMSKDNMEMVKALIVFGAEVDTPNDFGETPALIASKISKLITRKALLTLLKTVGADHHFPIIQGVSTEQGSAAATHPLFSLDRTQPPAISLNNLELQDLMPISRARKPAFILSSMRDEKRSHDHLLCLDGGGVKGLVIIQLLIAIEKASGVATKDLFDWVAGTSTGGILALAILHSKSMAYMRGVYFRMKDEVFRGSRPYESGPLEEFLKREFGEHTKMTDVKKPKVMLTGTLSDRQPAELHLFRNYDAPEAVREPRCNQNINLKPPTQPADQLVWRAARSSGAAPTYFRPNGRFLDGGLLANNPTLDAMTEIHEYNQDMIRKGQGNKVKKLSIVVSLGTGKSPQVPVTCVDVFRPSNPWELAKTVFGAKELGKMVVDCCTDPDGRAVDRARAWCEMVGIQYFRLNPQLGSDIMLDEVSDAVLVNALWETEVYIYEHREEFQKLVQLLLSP
Description: Competitive gel ABPP. Format: biochemical. Conditions: membrane lysate 1 mg/mL of transfected HEK293T cells, FP-Rh. In outline: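 HEK293T cells transiently transfected with mouse PLA2G6 cDNA (pCMV-SPORT6); membrane lysate (1 mg/mL) prepared. Lysate pre-exposed to test compound, then labelled with FP-Rh (1 μM final, 45 min, 37 °C). Gel band intensity compared with a control-treated sample.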

Assay [5] deals with T4, mouse brain serine hydrolases (Mus musculus, UniProt Q9QXM0).
T4 sequence (Q9QXM0 1-425): T2 sequence (P08910 1-425) with K194R, L198Q, L412S, V420M, D423E
Format: biochemical. The note with it: MS-ABPP, mouse brain membrane proteome, 1 μM.

Where a chain is given by its changes, count along the chain named.

Data on one compound can be found in publication PMC6263940 (Nature chemical biology, 2018).

For the compound `FC(F)(F)Oc1ccc(Oc2ccnc(N3CCC(NC(=S)Nc4cccnc4)CC3)c2Cl)c(Cl)c1` [DO264, N-3-pyridyl-N’-(1-[3-chloro-4-{2-chloro-4-(trifluoromethoxy)phenoxy}pyridine-2-yl]piperidin-4-yl)thiourea], the “20:4 PS lipids of THP-1 cells” value in the assay on THP-1 cells (0.001-1 μM) is given as “concentration-dependent increase”. In the assay on THP-1 cells (DO264 0.001-1 μM, (S)-DO271 1 μM), the “lyso-PS content of THP-1 cells” value was “substantial elevations”. The “ABHD12 activity in THP-1 cells by competitive gel-based ABPP (in words)” value on ABHD12 [1] was “complete blockade”. Also, on ABHD12 [2], the ABHD12 activity blocked is over 95%. For the same compound, the “inhibition of human ABHD2 in situ” value in assay [3] is given as “did not inhibit”. Also, the “effect on activity of other serine hydrolases” value in assay [4] was “without affecting the activity of other serine hydrolases”. The “inhibition of recombinantly expressed PLA2G6” value at mouse PLA2G6 is “nor did the compound inhibit”. In addition, the “inhibition of mouse ABHD2 in vitro” value in assay [5] is recorded as “did not inhibit”.
